GASC1 inh: inhibitors of GASC-1 (KDM4C) histone demethylase, primary screen, biochemical, single concentration HTS; 96,000 compounds, 0.15% hits; AID 720574, 2013; GST-KDM4C 2-372, H3K9me3 peptide, LANCE TR-FRET; inhibition, % at 12.5 µM; Lysine-specific demethylase 4C (Homo sapiens), Q9H3R0;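 active = mean replicate inhibition above about 25%, with at least 55% of replicates also reaching it, limit read from the data, passing the limit was not always enough; inconclusive = only one of those two conditions met; inactive = neither condition met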
Target sequence (Q9H3R0 2-372 limits assumed): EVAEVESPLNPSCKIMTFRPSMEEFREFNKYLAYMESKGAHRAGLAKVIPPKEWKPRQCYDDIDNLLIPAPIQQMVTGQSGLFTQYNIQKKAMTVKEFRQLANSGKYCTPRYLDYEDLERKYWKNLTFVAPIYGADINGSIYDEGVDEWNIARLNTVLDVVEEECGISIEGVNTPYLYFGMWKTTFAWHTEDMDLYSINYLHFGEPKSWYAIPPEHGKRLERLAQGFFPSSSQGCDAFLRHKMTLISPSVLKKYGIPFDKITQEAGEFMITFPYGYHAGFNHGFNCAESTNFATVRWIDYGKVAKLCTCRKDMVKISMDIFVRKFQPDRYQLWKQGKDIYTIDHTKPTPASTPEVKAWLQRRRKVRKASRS
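Test system – GST-tagged GASC-1 (JMJD2C) catalytic fragment, aa 2-372 · Medium – HEPES buffer, pH 7.5, plus ascorbate · Reagent – H3K9me3 peptide with Fe(II)/2OG · Compound – one test concentration per compound · Timing – 30 min reaction, 60 min detection, RT · Technique – TR-FRET with Eu antibody and ULight streptavidin, EDTA stop · Read-out basis – inhibition from TR-FRET ratio decrease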
T cruzi growth-1: T. cruzi intracellular proliferation inhibitors, primary screen, cell-based, beta-gal Tulahuen parasites, NIH3T3 host, luminescence; inhibition, % at 8.34 µM; 77,000 compounds, 5.9% hits; T. cruzi beta-gal in NIH3T3, GalScreen luminescence, 90 h; AID 624255, 2012;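 active = mean inhibition above about 93%, with at least 55% of replicates each passing it, limit read from the data, passing the limit was not always enough; inconclusive = only one of those two conditions holds; inactive = neither condition holds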
IDH1 R132H inh: inhibitors of IDH1 R132H reductase, primary screen, biochemical, plate reader, single point; Isocitrate dehydrogenase [NADP] cytoplasmic (Homo sapiens), O75874; diaphorase/resazurin fluorescence, 60 min; inhibition, % at 10 µM; 70,000 compounds, 0.18% hits; AID 624101, 2012; in the data active = inhibition above about 34%; inconclusive = no clear call, values can overlap the other calls; inactive = below about 11%;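 note: 0% = DMSO and 100% = no enzyme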
Pf Dd2 growth: P. falciparum Dd2 growth inhibitors, primary screen, SYBR Green fluorescence, single dose replicates. AID 1159554, 2015. 94,000 compounds, 2.3% hits. 72 h; hits give low values. activity change, % at 10 µM; in the data active = activity change below about -80%; inconclusive = no clear call, values can overlap the other calls
T cruzi growth-2: T. cruzi intracellular proliferation inhibitors, confirmation, cell-based, NIH3T3 host, beta-gal parasite, luminescence, cherry-pick; shares compounds with T cruzi growth-1; T. cruzi beta-gal in NIH3T3, GalScreen luminescence, 90 h; inhibition, % at 8.35 µM; 5,600 compounds, 72% hits;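 active = mean replicate inhibition above about 95% and at least 55% of replicates individually reaching it, limit read from the data; inconclusive = only one of the two criteria is met; inactive = neither criterion is met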
T cruzi growth-3: inhibitors of intracellular T. cruzi replication, confirmation, NIH3T3 host cells, beta-gal parasites, cherry-pick, set 2; shares compounds with T cruzi growth-1; T. cruzi beta-gal in NIH3T3, GalScreen luminescence, 90 h; inhibition, % at 2.09 µM; 5,600 compounds, 21% hits; AID 651740, 2012;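 active = mean inhibition above about 95%, with at least 55% of replicates also reaching it, limit read from the data; inconclusive = meets just one of the two conditions; inactive = meets neither condition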;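 note: plate controls were neutral control median for no effect and positive control median for full effect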
NIH3T3 tox: cytotoxicity in mouse NIH/3T3 fibroblasts, confirmation, cytotoxicity control for T. cruzi proliferation inhibitor project, cell-based, cherry-pick, single point; shares compounds with T cruzi growth-1; NIH/3T3 viability, CellTiter-Glo ATP luminescence, 90 h; cytotoxicity (signal decrease), % at 8.35 µM; 5,600 compounds, 14% hits;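 active = mean signal decrease across replicates above about 35% based on untreated-well scatter, with enough replicates individually passing, limit read from the data; inconclusive = no rule stated though some were filed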;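 note: 0% = median of neutral control wells and 100% = median of positive control wells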
NIH3T3 tox 2: NIH/3T3 fibroblast cytotoxicity, confirmation, cytotoxicity control, cell-based, cherry-pick, single point, set 2; AID 651744, 2012; shares compounds with T cruzi growth-1; NIH/3T3 viability, CellTiter-Glo ATP luminescence, 90 h; inhibition, % at 24.9 µM; 5,600 compounds, 56% hits;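 active = mean loss of cell viability signal at or above a set limit, and enough replicates individually reaching it; inconclusive = meets only the mean limit or only the replicate share; inactive = meets neither condition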;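 note: 0% = median of neutral control wells and 100% = median of positive control wells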
* hit, by the source's call; u = inconclusive; x = no result shown. Compounds with a hit are over-represented: about 5.9% of the library has one in this group of screens.

SMILES	GASC1 inh	T cruzi growth-1	IDH1 R132H inh	Pf Dd2 growth	T cruzi growth-2	T cruzi growth-3	NIH3T3 tox	NIH3T3 tox 2
COc1ccc(NC(=O)Nc2ccc3c(c2)C(=O)N([C@@H](C)CO)C[C@H](C)[C@H](CN(C)Cc2ccc4c(c2)OCO4)OCCCC[C@H](C)O3)cc1	0	118*	x	-77	102*	103*	40*	43*
C[C@@H]1CN([C@@H](C)CO)S(=O)(=O)c2ccc(Br)cc2O[C@H]1CN(C)Cc1cccc(F)c1	2	u	x	-25	98*	92	53*	107*
C[C@H]1CN([C@@H](C)CO)S(=O)(=O)c2ccc(C3=CCCCC3)cc2O[C@@H]1CN(C)C(=O)Cc1ccncc1	3	107*	14	-80	105*	68	8	11
C[C@@H]1CN([C@H](C)CO)C(=O)c2cc(NS(C)(=O)=O)ccc2O[C@@H](C)CCCCO[C@@H]1CN(C)C(=O)CCCN(C)C	1	100*	x	23	54	0	18	-2
C[C@H]1CN([C@@H](C)CO)C(=O)Cc2cc(NC(=O)c3ccncc3)ccc2O[C@@H]1CN(C)Cc1ccc(-c2ccccc2)cc1	0	81	1	-36	x	x	x	x
COc1ccccc1NC(=O)N1CCCCN2[C@H](C1)[C@@H](c1ccc(C#Cc3ccccc3)cc1)[C@@H]2CO	-3	107*	x	-48	99*	109*	36*	105*
CC(C)CC#Cc1ccc2c(c1)O[C@H](CN(C)CC1CC1)[C@H](C)CN([C@H](C)CO)S2(=O)=O	-2	105*	-1	-46	108*	63	13	106*
COc1ccc2c3c([nH]c2c1)[C@H](CO)N(C(=O)Nc1ccc(F)cc1)CC31CN(Cc2ccccc2OC)C1	x	x	x	-54	x	x	x	x
O=C(C1CC1)N1CCCCN2[C@@H](CO)[C@H](c3ccc(-c4cccc(F)c4)cc3)[C@@H]2C1	0	u	x	23	100*	87	22	37*
C[C@@H]1CN([C@H](C)CO)C(=O)c2cc(C#CCN(C)C)cnc2O[C@H]1CN(C)Cc1cccc(F)c1	3	-31	-1	8	x	x	x	x
C[C@@H]1O[C@@H](OC[C@H]2O[C@@H](Oc3cc(O)c4c(c3)OC(c3ccc(O)cc3)CC4=O)[C@H](O)[C@@H](O)[C@@H]2O)[C@H](O)[C@H](O)[C@H]1O (some centres undefined)	x	x	0	x	x	x	x	x
O=C(C[C@H]1CC[C@H]2[C@@H](COC[C@H](O)CN2C(=O)Nc2ccc(Cl)c(Cl)c2)O1)NCc1ccc(Cl)cc1	2	u	x	-11	93	24	16	102*
CCCC#Cc1ccc2c(c1)O[C@H](CN(C)S(=O)(=O)c1cccc(F)c1)[C@@H](C)CN([C@@H](C)CO)S2(=O)=O	-3	114*	-2	-36	100*	117*	0	104*
CCN1[C@@H]2c3ccc(-c4ccccc4OC)c(=O)n3C[C@@H]2[C@@H](CO)[C@@H]1C(=O)Nc1nccs1	1	87	x	6	x	x	x	x
Cc1ccc(S(=O)(=O)N(C)C[C@@H]2OCCCC[C@@H](C)Oc3ccc(NC(=O)Cc4ccccc4)cc3C(=O)N([C@@H](C)CO)C[C@H]2C)cc1	1	64	0	-70	x	x	x	x
Cc1cc(C)nc(SCC(=O)Nc2ccc(C(=O)O)cc2)n1	x	x	0	x	x	x	x	x
C[C@@H]1CN([C@H](C)CO)C(=O)c2cc(N(C)C)ccc2O[C@@H](C)CCCCO[C@H]1CN(C)C(=O)Nc1ccc(C(F)(F)F)cc1	-4	41	x	-60	x	x	x	x
CNC(=O)C(C)N(c1cc(C)cc(C)c1)S(C)(=O)=O (centres undefined)	x	x	0	x	x	x	x	x
O=C(Nc1ccccc1)N1CCCCN2[C@@H](CO)[C@@H](c3ccc(C#Cc4cccnc4)cc3)[C@@H]2C1	-1	105*	x	-66	109*	90	18	81*
C[C@@H]1CN([C@H](C)CO)S(=O)(=O)c2ccc(C#Cc3ccccc3)cc2O[C@@H]1CN(C)C(=O)Nc1ccc2c(c1)OCO2	18	130*	0	-76	106*	107*	5	4
COc1ccc(CN(C)C[C@H]2OCCCC[C@@H](C)Oc3ccc(NC(=O)Nc4ccc(OC)cc4)cc3C(=O)N([C@H](C)CO)C[C@H]2C)cc1	0	109*	x	-65	105*	105*	2	104*
C[C@@H]1CCCCO[C@@H](CN(C)C(=O)Nc2cccc3ccccc23)[C@H](C)CN([C@@H](C)CO)C(=O)c2cc(NS(C)(=O)=O)ccc2O1	-1	116*	x	-37	-32	9	-12	-14
O=C(C[C@@H]1C[C@H]2c3cc(NS(=O)(=O)c4ccc(F)cc4)ccc3O[C@H]2[C@@H](CO)O1)NCc1ccc(-c2ccccc2)cc1	-7	92	0	-18	x	x	x	x
COc1ccc(NC(=O)N(C)C[C@@H]2Oc3cc(-c4ccc(C)cc4)ccc3S(=O)(=O)N([C@@H](C)CO)C[C@@H]2C)cc1	-2	104*	0	-87*	115*	70	u	43*
CCCNC(=O)N(C)C[C@@H]1Oc2cc(C#Cc3cccc(F)c3)ccc2S(=O)(=O)N([C@@H](C)CO)C[C@@H]1C	-1	117*	0	-45	110*	47	32	83*
COC(=O)C[C@@H]1CC[C@@H]2[C@H](COc3ccc(NS(=O)(=O)c4ccc(C)cc4)cc3C(=O)N2C)O1	-3	107*	x	-11	100*	11	8	-7
CN(C)c1ccc2c(c1)[C@H]1C[C@H](CC(=O)NCCc3ccccc3)O[C@H](CO)[C@H]1O2	18	54	-11	-68	x	x	x	x
C[C@H](CO)N1C[C@H](C)[C@@H](CN(C)Cc2ccc(Cl)c(Cl)c2)OCCCC[C@H](C)Oc2ccc(NS(=O)(=O)c3cccs3)cc2C1=O	-1	u	x	-20	85	107*	11	104*
COc1ccc(-c2ccc([C@H]3[C@@H](CO)N4C(=O)CN(C(=O)NC(C)C)C[C@H]34)cc2)cc1	1	x	x	-46	x	x	x	x
C/C=C/c1ccc([C@@H]2[C@@H](CO)N3CCCCN(S(=O)(=O)c4cccc(C)c4)C[C@H]23)cc1	-1	u	x	-40	108*	84	28	103*

Bioassay records (PubChem)
